Experimental data as given in ChEMBL document CHEMBL5724801, “EUbOPEN Chemogenomics Library - Multiplex” (2024).
“And” between values parts separate entries of the source, which are not always exact repeats. Equal entries are not always repeated.

Assays:
[1] = tested on: Fibroblast; assay: Multiplex assay against human fibroblast; assay type: toxicity, cell-based
Procedure, shortened: (§1)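 Per cents of healthy-nucleus cells form the tubulin, mitochondrial-mass and membrane-permeability phenotype values. Live cells were stained at seeding with Hoechst33342, BioTracker Green Microtubule Cytoskeleton Dye, MitoTracker Red and Annexin V Alexa Fluor 680. After compound addition they were imaged on a CQ1 microscope at 37°C and 5% CO2, and CellPathfinder machine-learning gating split them into Hoechst high-intensity objects or normal cells, normal cells into healthy, pyknosed or fragmented nuclei, and pyknosed cells into mitotic or apoptotic.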

[2] = tested on: HEK-293T; assay: Multiplex assay against HEK293T; assay type: toxicity, cell-based; conditions: human; procedure, shortened: as §1
[3] = 24 h, 10 µM, compound concentration 10 uM
[4] = 48 h, 1 µM, compound concentration 1 uM
[5] = 48 h, 10 µM, compound concentration 10 uM
[6] = 12 h, 1 µM, compound concentration 1 uM
[7] = 12 h, 10 µM, compound concentration 10 uM
[8] = 24 h, 1 µM, compound concentration 1 uM

SMILES: Cc1sc2c(c1C)C(c1ccc(Cl)cc1)=N[C@@H](CC(=O)NCCCCCCCCNC(=O)COc1cccc3c1C(=O)N(C1CCC(=O)NC1=O)C3=O)c1nnc(C)n1-2 (stereo not given in full)
- Population Fragmented Nuclei (%) [1, 3]: 20% and 25%
- Population Healthy Nuclei (%) [1, 3]: 38% and 32%
- Population Hoechst High Intensity Objects (%) [1, 3]: 13% and 12%
- Population Mitochondria Different-Phenotype (%) [1, 3]: 9% and 20%
- Population Mitotic Cells (%) [1, 3]: 32% and 55%
- Population Normal (%) [1, 3]: 86% and 87%
- Population Pyknosed Nuclei (%) [1, 3]: 41% and 42%
- Population Tubulin-Different-Phenotype (%) [1, 3]: 47% and 68%
- Total Cell Count [1, 3]: 154 and 103
- Population Apoptotic (%) [1, 4]: 88% and 93%
- Population Fragmented Nuclei (%) [1, 4]: 41% and 42%
- Population Healthy Nuclei (%) [1, 4]: 24% and 37%
- Population Mitochondria Different-Phenotype (%) [1, 4]: 0% and 20%
- Population Mitotic Cells (%) [1, 4]: 12% and 6%
- Population Normal (%) [1, 4]: 72% and 91%
- Population Pyknosed Nuclei (%) [1, 4]: 33% and 20%
- Population Tubulin-Different-Phenotype (%) [1, 4]: 33% and 82%
- Total Cell Count [1, 4]: 102 and 85
- Population Apoptotic (%) [1, 5]: 86% and 57%
- Population Fragmented Nuclei (%) [1, 5]: 40% and 38%
- Population Healthy Nuclei (%) [1, 5]: 20% and 38%
- Population Hoechst High Intensity Objects (%) [1, 5]: 38% and 15%
- Population Membrane Permeable-Phenotype (%) [1, 5]: 5% and 14%
- Population Mitochondria Different-Phenotype (%) [1, 5]: 10% and 14%
- Population Normal (%) [1, 5]: 61% and 84%
- Population Pyknosed Nuclei (%) [1, 5]: 38% and 23%
- Population Tubulin-Different-Phenotype (%) [1, 5]: 55% and 80%
- Total Cell Count [1, 5]: 156 and 108
- Population Apoptotic (%) [2, 6]: 66% and 62%
- Population Fragmented Nuclei (%) [2, 6]: 5% and 6%
- Population Healthy Nuclei (%) [2, 6]: 55% and 69%
- Population Membrane Permeable-Phenotype (%) [2, 6]: 0%
- Population Mitochondria Different-Phenotype (%) [2, 6]: 73% and 91%
- Population Mitotic Cells (%) [2, 6]: 33% and 37%
- Population Normal (%) [2, 6]: 90% and 69%
- Population Pyknosed Nuclei (%) [2, 6]: 39% and 24%
- Population Tubulin-Different-Phenotype (%) [2, 6]: 49% and 59%
- Total Cell Count [2, 6]: 175 and 205
- Population Apoptotic (%) [2, 7]: 60% and 53%
- Population Fragmented Nuclei (%) [2, 7]: 9% and 8%
- Population Healthy Nuclei (%) [2, 7]: 67% and 66%
- Population Hoechst High Intensity Objects (%) [2, 7]: 14% and 37%
- Population Membrane Permeable-Phenotype (%) [2, 7]: 0%
- Population Mitochondria Different-Phenotype (%) [2, 7]: 75% and 87%
- Population Mitotic Cells (%) [2, 7]: 39% and 46%
- Population Normal (%) [2, 7]: 85% and 62%
- Population Pyknosed Nuclei (%) [2, 7]: 23% and 24%
- Population Tubulin-Different-Phenotype (%) [2, 7]: 23% and 39%
- Total Cell Count [2, 7]: 363 and 315
- Population Apoptotic (%) [2, 8]: 51% and 67%
- Population Fragmented Nuclei (%) [2, 8]: 7% and 6%
- Population Healthy Nuclei (%) [2, 8]: 61% and 70%
- Population Membrane Permeable-Phenotype (%) [2, 8]: 0%
- Population Mitochondria Different-Phenotype (%) [2, 8]: 58% and 83%
- Population Mitotic Cells (%) [2, 8]: 48% and 32%
- Population Normal (%) [2, 8]: 93% and 69%
- Population Pyknosed Nuclei (%) [2, 8]: 31% and 23%
- Population Tubulin-Different-Phenotype (%) [2, 8]: 22% and 31%
- Total Cell Count [2, 8]: 261 and 231
- Population Apoptotic (%) [2, 3]: 52% and 57%
- Population Fragmented Nuclei (%) [2, 3]: 11% and 9%
- Population Healthy Nuclei (%) [2, 3]: 64% and 60%
- Population Membrane Permeable-Phenotype (%) [2, 3]: 0%
- Population Mitochondria Different-Phenotype (%) [2, 3]: 64% and 86%
- Population Mitotic Cells (%) [2, 3]: 47% and 42%
- Population Normal (%) [2, 3]: 87% and 60%
- Population Pyknosed Nuclei (%) [2, 3]: 24% and 30%
- Population Tubulin-Different-Phenotype (%) [2, 3]: 19%
- Total Cell Count [2, 3]: 397 and 346
- Population Apoptotic (%) [2, 4]: 55% and 67%
- Population Fragmented Nuclei (%) [2, 4]: 7% and 9%
- Population Healthy Nuclei (%) [2, 4]: 58% and 65%
- Population Membrane Permeable-Phenotype (%) [2, 4]: 0%
- Population Mitochondria Different-Phenotype (%) [2, 4]: 56% and 78%
- Population Mitotic Cells (%) [2, 4]: 44% and 32%
- Population Normal (%) [2, 4]: 97% and 84%
- Population Pyknosed Nuclei (%) [2, 4]: 33% and 25%
- Population Tubulin-Different-Phenotype (%) [2, 4]: 30% and 42%
- Total Cell Count [2, 4]: 284 and 289
- Population Apoptotic (%) [2, 5]: 48% and 65%
- Population Fragmented Nuclei (%) [2, 5]: 9% and 15%
- Population Healthy Nuclei (%) [2, 5]: 55% and 52%
- Population Hoechst High Intensity Objects (%) [2, 5]: 14% and 31%
- Population Membrane Permeable-Phenotype (%) [2, 5]: 0%
- Population Mitochondria Different-Phenotype (%) [2, 5]: 51% and 76%
- Population Mitotic Cells (%) [2, 5]: 51% and 34%
- Population Normal (%) [2, 5]: 85% and 69%
- Population Pyknosed Nuclei (%) [2, 5]: 35% and 31%
- Population Tubulin-Different-Phenotype (%) [2, 5]: 17% and 31%
- Total Cell Count [2, 5]: 403 and 300
